Bioassay records as filed in PubChem.
MrgX1 antagonist: blocks BAM8-22 activation of human MrgX1 receptor; Q96LB2; MRGX1-HEK293 calcium flux, Fluo-4, BAM8-22 antagonism; hits give low values; B-score at 10 µM; 1.3% of 310,000 active; AID 588676;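 active = calcium-response B-score plate-corrected more than 3 library SD below zero, starting fluorescence within 5 deviations, no agonist response on first addition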;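 also: peak minus trough fluorescence over baseline after final BAM8-22 challenge near maximal dose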
Target sequence (Q96LB2 whole entry, looked up): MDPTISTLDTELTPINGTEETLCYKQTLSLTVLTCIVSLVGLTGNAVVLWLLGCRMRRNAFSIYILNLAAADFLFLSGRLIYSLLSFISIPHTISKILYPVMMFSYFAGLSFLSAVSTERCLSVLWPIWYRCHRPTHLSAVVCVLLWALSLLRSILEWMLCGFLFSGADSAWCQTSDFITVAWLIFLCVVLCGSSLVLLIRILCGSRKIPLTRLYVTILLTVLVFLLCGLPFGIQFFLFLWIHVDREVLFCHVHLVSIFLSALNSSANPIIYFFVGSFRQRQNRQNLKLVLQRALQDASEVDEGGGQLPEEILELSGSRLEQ
RGS4 pot: RGS4 potentiation or activation; B-score at 10 µM; 0.92% of 310,000 active; HEK293 M3R/inducible RGS4, carbachol calcium flux Fluo4; hits give low values;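 active = B-score of the integrated calcium signal more than 4 SD below the library mean, with starting fluorescence not abnormally high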;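 also: negative B-score means reduced calcium response which marks RGS4 activation or potentiation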
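Assay system: HEK293 FlpIn-TREx cells, stable M3R, doxycycline-inducible RGS4 / Probe or stimulus: carbachol, ECmax concentration / Times: overnight RGS4 induction, 30 min dye load 37 °C, 20 min compound RT / Signal: kinetic calcium fluorescence imaging with Fluo4-AM dye, 2 µM / Measure: Agonist-evoked peak-minus-minimum fluorescence over baseline, integrated ratio, B score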
MrgX1 PAM: allosterically activates human MrgX1 receptor signaling | MrgX1-HEK293, Fluo-4 calcium flux, FDSS; hits give high values | B-score at 10 µM | 0.63% of 310,000 active | Q96LB2;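 active = plate-corrected calcium response at least 3 library SD above typical, normal starting fluorescence, not activating the receptor alone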;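 also: compound read alongside a low EC10 to EC30 dose of BAM8-22 agonist; peak minus trough fluorescence over baseline measured at the second addition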
RGS4 block: inhibitors of human RGS4. B-score at 10 µM. HEK293 M3R/RGS4 inducible, Fluo-4 calcium flux; hits give high values; triggered by carbachol at its EC20. AID 463165. 0.45% of 310,000 active. P49798;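 active = B-score, a plate-corrected calcium signal, over three deviations above library mean, with baseline fluorescence within five deviations of library mean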;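 also: RGS4 expression induced by doxycycline in cells with stable M3 receptor; B-score is computed from the integrated fluorescence ratio over baseline after carbachol; higher B-score means a larger calcium signal and so more RGS4 inhibition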
Target sequence (P49798 whole entry, looked up): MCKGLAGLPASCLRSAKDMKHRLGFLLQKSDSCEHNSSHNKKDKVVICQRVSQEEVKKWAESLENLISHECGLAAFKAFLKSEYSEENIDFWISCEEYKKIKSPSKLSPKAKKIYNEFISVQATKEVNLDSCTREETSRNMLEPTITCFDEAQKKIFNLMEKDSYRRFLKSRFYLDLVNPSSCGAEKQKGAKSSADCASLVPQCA
MrgX1 agonist: agonists of human MrgX1 receptor; Q96LB2; MrgX1-HEK293 cells, Fluo-4 calcium fluorescence, agonist mode; hits give high values; B-score at 10 µM; 0.44% of 310,000 active; AID 588627;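 active = calcium response B-score plate-corrected fluorescence ratio at least 3 library SD, with starting fluorescence B-score inside 5 SD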
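Material: MrgX1-expressing HEK293 cells; input: 15,000 cells per well; doses: test compound given as first of three sequential additions; schedule: overnight plating before 1 h dye loading; technique: Fluo-4 NW calcium-flux fluorescence, kinetic read; evaluation: baseline-normalised fluorescence change ratio, B-scored; control set: plate-wise positive and negative controls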
Of the large screens only hits and unclear results are named; the others gave an inactive call. An excerpt weighted towards active compounds, which were near 3.5% of everything screened.

Cc1cc(O)c2c(-c3ccccc3)cc(=O)oc2c1	MrgX1 agonist 43.6 (no result: RGS4 pot, RGS4 block)
COC(=O)[C@@H]1C(c2c(OC)cc(OC)cc2OC)=NO[C@H]1C(=O)OC	MrgX1 antagonist -6.2
CC1(C(=O)N2CC3(CC(c4ccccc4)=NO3)C[C@H]2C(=O)NCC(N)=O)CC1 (stereo partly specified)	MrgX1 antagonist -5.6
Cc1ccc(S(=O)(=O)NC(=O)c2ccc(-c3ccc(-c4ccccc4)cc3)o2)c(C)c1	RGS4 pot -9.1
NC(=O)CSc1nnc(SCc2ccc(F)cc2)s1	none
CC1CCC(=C(C#N)C(=O)Nc2cccc(Cl)c2)CC1 (stereo unspecified)	none
CCOC(=O)CSc1nc2sc3c(c2c(=O)n1-c1ccc(OCC)cc1)CCN(C)C3	none
O=C(Nc1ccc2c(c1)OCO2)c1cc(-c2ccc(O)cc2)on1	none
Cc1ccc(/C=C2\S/C(=N/S(=O)(=O)c3cccs3)NC2=O)cc1	MrgX1 PAM 14.1
COCCSc1ccccc1C(=O)N1CCc2ccccc21	none
C/C(CCc1oc2ccc(Br)cc2c1-c1ccc(C)o1)=N/O	MrgX1 antagonist -6.3
COc1cc(NC(=O)c2cc3cccc(OC)c3o2)cc(C(=O)Nc2cccc(C(F)(F)F)c2)c1	MrgX1 antagonist -5.2, RGS4 pot -8.2
Fc1ccc(-c2cc(C(F)(F)F)nc(-n3cncn3)n2)cc1	none
Cn1cccc1/C=N\NC(=O)C1COc2ccc(C(C)(C)C)cc2O1 (stereo unspecified)	MrgX1 PAM 8.1
Cc1ccccc1OCC(=O)N1CCc2ccccc2C1	none
C=CCn1c(-c2ccccc2[N+](=O)[O-])n[nH]c1=S	none
COc1ccc(OCC(=O)Nc2c(C(=O)N(CCN(C)C)Cc3ccco3)oc3ccccc23)cc1	MrgX1 antagonist -5.1
Cc1ccc(S(=O)(=O)N2CCOCC2)cc1NC(=O)Cn1nc(C)c([N+](=O)[O-])c1C	MrgX1 antagonist -5
CC(=O)Nc1ccc(S(=O)(=O)Nc2ccccc2C(=O)N2CCCCC2)cc1	none
CCc1ccc2c(CN3CCc4ccccc43)cc(=O)oc2c1	MrgX1 agonist 37.5
Cc1ccc(N2C(=O)C(F)(F)C2c2ccccc2)cc1 (stereo unspecified)	none
CN1CCC(OC(=O)COc2ccc(Br)cc2)CC1	RGS4 pot -7.53
O=C1C(=O)N(CCCc2ccccc2)c2ccccc21	MrgX1 agonist 38
COCc1cc(C)nc(NC2CCCCC2)c1C#N	none (no result: RGS4 pot, RGS4 block)
Cc1ccc(S(=O)(=O)N2CCC(=O)N(C(COCc3cccc(C(F)(F)F)c3)Cc3ccccc3)CC2)cc1 (stereo unspecified)	MrgX1 antagonist -4.5
O=C(N/N=C/c1ccc([N+](=O)[O-])s1)c1ccccc1Br	MrgX1 antagonist -5.3
O=C(C1CCC(CNc2c(N3CCCCC3)c(=O)c2=O)CC1)N1CCN(c2ccccn2)CC1 (stereo unspecified)	none
CCC(=O)Nc1cccc(C2=NOC3(C2)C[C@@H](C(N)=O)N(C(=O)c2ccccc2C(=O)c2ccccc2)C3)c1 (stereo partly specified)	MrgX1 antagonist -8
CS(=O)(=O)c1cccc(-c2nnc(NC(=O)C3=COCCO3)o2)c1	MrgX1 antagonist -4.9
O=C(O)c1ccccc1N/N=C/c1cc(Br)cc(Br)c1O	MrgX1 antagonist -6.4
CCOC(=O)C1(CCOc2ccccc2)CCN(Cc2ccc(O)c(OCC)c2)CC1	none
COc1ccc(C(=O)N/N=C/c2c(CO)cnc(C)c2O)cc1	none
Cc1ncc(CN2CCC(n3nccc3NC(=O)c3ccccc3)CC2)s1	none
NNC(=O)c1ccc(Cn2cccn2)o1	none
CC(C)(CNc1ccc(S(=O)(=O)C(F)(F)F)cc1[N+](=O)[O-])N1CCOCC1	none
Cc1ccc(C(=O)OCC(=O)Nc2sc3c(c2C#N)CCCC3)cc1NC(=O)c1ccco1	RGS4 pot -7.48
CCC(C)c1ccccc1OCC(=O)NN1C(=O)c2ccccc2C1=O (stereo unspecified)	none
COc1ccc(Cl)cc1NC(=O)CN(C)C(=O)c1ccc(N2CCCCCC2)c([N+](=O)[O-])c1	MrgX1 antagonist -6.6
CN(C)[C@@H]1CCC[C@@H]1OC(=O)C(c1ccccc1)c1ccccc1	RGS4 pot -7
Cc1cc(C)c2nc(N3CCC(C(=O)NCCCN4CC(C)CC(C)C4)CC3)sc2c1 (stereo unspecified)	RGS4 pot -10
O=C1C(Cl)=C(Nc2ccc3cn[nH]c3c2)C(=O)c2ccccc21	MrgX1 antagonist -9.63
CC(=O)C(=Nc1ccccc1Cl)NNc1ccc(Cl)cc1	RGS4 pot -10.6
Cc1ccc(N2CCN(S(=O)(=O)c3ccc4c(c3)NC(=O)C(C)C(=O)N4)CC2C)cc1 (stereo unspecified)	MrgX1 antagonist -7.6
COc1cc(CNC(=O)C2CCC(=O)N(C3CCCCCC3)C2)cc(OC)c1 (stereo unspecified)	none
CSc1ccc(CCNC(=O)CN2C(=O)CCSc3ccccc32)cc1	none
C#CCOCCOCCOCCNc1nc(N2CCN(C(=O)CCCCCCCCCCNC(=O)Cn3cc(CCCCCN)nn3)CC2)nc(N2CCN(C(=O)CCCCCCCCCCNC(=O)[C@H](CO)n3cc(CCCCCN)nn3)CC2)n1	none (no result: RGS4 pot, RGS4 block)
CN(CC(=O)Nc1ccc(F)c(F)c1F)C(=O)CCCSc1nc2ccccc2[nH]1	none
O=C(NC1CCCCC1)C1CCCN1S(=O)(=O)c1ccc(Cl)cc1 (stereo unspecified)	none
CC(C)CN1C(=S)SC(C)(C)C1n1oc(=O)n(-c2ccc(Cl)cc2)c1=O (stereo unspecified)	RGS4 pot -11
CCCC(C)NC(=O)c1cc(C(=O)OC)cc([N+](=O)[O-])c1 (stereo unspecified)	MrgX1 antagonist -5.2
CCCCS(=O)(=O)/C=C\C=C/S(=O)(=O)CCCC	MrgX1 agonist 33.5
CCC(=O)O[C@]1(C(=O)SCF)[C@H](C)C[C@H]2[C@@H]3C[C@H](F)C4=CC(=O)C=C[C@]4(C)[C@@]3(F)[C@@H](O)C[C@@]21C	MrgX1 antagonist -6.21
CC1=NN(c2ccccc2)C(=O)/C1=C/c1ccc(Cl)cc1	none
CCOC(=O)c1cc2c(ccn2C)n1Cc1ccccc1Cl	RGS4 pot -7.31
COCc1nnc(NC(=O)c2c(-c3c(Cl)cccc3Cl)noc2C)s1	none
CC(Oc1cccc(Cl)c1)C(=O)Nc1cc(Cl)ccc1N1CCOCC1 (stereo unspecified)	none
CCC1C(c2ccccc2)N(C)C(c2ccccc2)CC1(O)c1ccccc1 (stereo unspecified)	RGS4 pot -7.7
Cn1c(=O)n(CCCO)c(=O)c2c1nc1n2CCCN1Cc1ccccc1	none
CC(=O)c1ccc(NC(=O)c2ccc3nc(-c4ccco4)c(-c4ccco4)nc3c2)cc1	MrgX1 antagonist -6.7
Cn1c(Sc2ccccc2Cl)c(C=O)c2ccccc21	RGS4 pot -8.5
CC1CCC(C(C)C)C(OC(=O)Cn2c(-c3ccc(F)cc3)[n+](C)c3ccccc32)C1 (stereo unspecified)	MrgX1 antagonist -5.8 (no result: RGS4 pot, RGS4 block)
CCOc1ccc(NS(=O)(=O)c2ccc(C(=O)NCC3(N4CCCCC4)CCCCC3)cc2)cc1	MrgX1 antagonist -5.6
Cc1cccc(-n2ncc3c(NCc4ccccc4)ncnc32)c1	none
CC1CCC(C(C)C)C(OC(=O)C[n+]2cc(-c3ccc(Cl)cc3)n3c2CCC3)C1 (stereo unspecified)	MrgX1 antagonist -7
CC(C)CNC(=S)NC(=O)c1ccc([N+](=O)[O-])cc1	MrgX1 PAM 10
C/C(N)=C(/C#N)C(=O)CSc1nc2ccccc2c(=O)n1-c1ccccc1C	none
